For three compounds, zone of inhibition, MIC and IC50 results are on record in ChEMBL document CHEMBL1909519, “L-Proline anchored multicomponent synthesis of novel pyrido[2,3-a]carbazoles; investigation of in vitro antimicrobial, antioxidant, cytotoxicity and structure activity relationship studies” (Eur J Med Chem, 2011).

For test [1], the system named is Staphylococcus aureus. Kind of test: Antibacterial activity against Staphylococcus aureus at 100 ug/ml after 24 hrs by agar disk diffusion assay. The settings on record: read-out: DIZ. The class given is functional. The gist of the method: (§1)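 Agar well diffusion on nutrient agar against Gram-positive clinical isolates (PSG Hospital, Coimbatore). Compounds in DMSO tested at 0 (control), 25, 50, 75, 100; DMSO as solvent and negative control; ciprofloxacin ([…]) as positive control. Plates incubated 37 ± 2 °C, 24 h; zone of inhibition diameter read in mm.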

Test [2] deals with Enterococcus faecalis. Briefly: Antibacterial activity against Enterococcus faecalis at 100 ug/ml after 24 hrs by agar disk diffusion assay. The note with it: read-out: DIZ. The class given is functional. The method, boiled down: as §1
The test system of test [3] is Escherichia coli. Briefly: Antibacterial activity against Escherichia coli at 100 ug/ml after 24 hrs by agar disk diffusion assay. The class given is functional. The note with it: read-out: DIZ. The method, boiled down: (§2)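 Gram-negative clinical isolates (PSG Hospital, Coimbatore) tested by agar well diffusion on nutrient agar. Compounds dissolved in DMSO at 0 (control), 25, 50, 75, 100; DMSO was the negative control and ciprofloxacin ([…]) the positive control. Incubation 37 ± 2 °C for 24 h, then inhibition zone diameter measured in mm.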

Test [4] relates to Klebsiella pneumoniae. Kind of test: Antibacterial activity against Klebsiella pneumoniae at 100 ug/ml after 24 hrs by agar disk diffusion assay. Type of test: functional. The note with it: read-out: DIZ. The method, boiled down:
as §2

The subject of test [5] is Aspergillus niger. Kind of test: Antifungal activity against Aspergillus niger at 100 ug/ml after 48 hrs by agar disk diffusion assay. Type of test: functional. The note with it: read-out: DIZ. The gist of the method: (§3)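 Fungal isolates (PSG Hospital, Coimbatore) grown on Sabouraud dextrose agar; agar well diffusion with compounds in DMSO at 0 (control), 25, 50, 75, 100. DMSO negative control, fluconazole ([…]) positive control. Plates held 28 ± 2 °C for 48 h; zone of inhibition diameter recorded in mm.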

Test [6] deals with Candida albicans. Kind of test: Antifungal activity against Candida albicans at 100 ug/ml after 48 hrs by agar disk diffusion assay. The class given is functional. The settings on record: read-out: DIZ. The gist of the method:
as §3

For test [7], the system named is Staphylococcus aureus. Kind of test: Antibacterial activity against Staphylococcus aureus after 24 hrs by agar disk diffusion assay. Type of test: functional. The gist of the method: as §1
For test [8], the system named is Enterococcus faecalis. Kind of test: Antibacterial activity against Enterococcus faecalis after 24 hrs by agar disk diffusion assay. The class given is functional. The gist of the method:
as §1

Test [9] has as its system Escherichia coli. Briefly: Antibacterial activity against Escherichia coli after 24 hrs by agar disk diffusion assay. Type of test: functional. The method, boiled down: as §2
The subject of test [10] is Klebsiella pneumoniae. Briefly: Antibacterial activity against Klebsiella pneumoniae after 24 hrs by agar disk diffusion assay. The class given is functional. The gist of the method:
as §2

The subject of test [11] is Aspergillus niger. Briefly: Antifungal activity against Aspergillus niger after 48 hrs by agar disk diffusion assay. The class given is functional. The method, boiled down:
as §3

Test [12] concerns Candida albicans. Briefly: Antifungal activity against Candida albicans after 48 hrs by agar disk diffusion assay. The class given is functional. The gist of the method: as §3
Test [13] relates to A549. Kind of test: Cytotoxicity against human A549 cells after 48 hrs by SRB assay. The class given is functional, cell-based. The note with it: A549, 48 h. The method, boiled down:
(§4)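 Cells in RPMI-1640 with 10% heat-inactivated FBS, 1 mM NaHCO3, 2 mM L-glutamine, 37 °C, 5% CO2; seeded (B16F10 5 × 10⁴ cells/mL, others 1 × 10⁵ cells/mL), 24 h, then compounds in DMSO at 1.56–50 for 48 h, triplicate wells. TCA fixation, SRB staining 30 min, tris extraction, OD 520 nm; IC50 by linear regression, mean ± SD of three independent experiments; cisplatin positive control.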

For test [14], the system named is B16-F10. Kind of test: Cytotoxicity against mouse B16F10 cells after 48 hrs by SRB assay. Type of test: functional, cell-based. The note with it: B16-F10, 48 h. The gist of the method:
as §4

Test [15] relates to HCT-15. Briefly: Cytotoxicity against human HCT15 cells after 48 hrs by SRB assay. Type of test: functional, cell-based. The settings on record: HCT-15, 48 h. The method, boiled down:
as §4

Test [16] deals with Radical scavenging activity. Kind of test: Antioxidant activity assessed as DPPH radical scavenging activity after 30 mins by micro plate reader. Type of test: functional. The method, boiled down: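 DPPH assay: various compound concentrations brought to volume with ethanol, mixed with 0.1 mM ethanolic DPPH alongside vitamin C standard; shaken 30 min at 24 °C, absorbance read at 517 nm; concentration giving 50% decrease determined.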

The nature of test [17]: Cytotoxicity against human SK-MEL-12 cells up to 50 ug/ml after 48 hrs by SRB assay. The class given is functional, cell-based. The gist of the method:
as §4

The test system of test [18] is SK-OV-3. Briefly: Cytotoxicity against human SKOV3 cells up to 50 ug/ml after 48 hrs by SRB assay. The class given is functional, cell-based. The method, boiled down: as §4
Test [19] deals with Staphylococcus aureus. Kind of test: Antibacterial activity against Staphylococcus aureus at 30 ug/ml after 24 hrs by agar disk diffusion assay. The note with it: read-out: DIZ.
For test [20], the system named is Enterococcus faecalis. Kind of test: Antibacterial activity against Enterococcus faecalis at 30 ug/ml after 24 hrs by agar disk diffusion assay. The settings on record: read-out: DIZ.
Test [21] has as its system Escherichia coli. Briefly: Antibacterial activity against Escherichia coli at 30 ug/ml after 24 hrs by agar disk diffusion assay. The settings on record: read-out: DIZ.
The test system of test [22] is Klebsiella pneumoniae. Briefly: Antibacterial activity against Klebsiella pneumoniae at 30 ug/ml after 24 hrs by agar disk diffusion assay. The settings on record: read-out: DIZ.
In test [23] the test system is Aspergillus niger. Briefly: Antifungal activity against Aspergillus niger at 30 ug/ml after 48 hrs by agar disk diffusion assay. The class given is functional. The note with it: read-out: DIZ. The gist of the method:
(§5)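 Agar well diffusion on Sabouraud dextrose agar; fungal strains obtained from a hospital. Compounds dissolved in DMSO, with DMSO as negative control and fluconazole ([…]) as positive control. Plates incubated at 28 ± 2 °C for 48 h. Activity taken as the diameter of the inhibition zone, in mm.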

Test [24] concerns Candida albicans. Kind of test: Antifungal activity against Candida albicans AT 30 ug/ml after 48 hrs by agar disk diffusion assay. The note with it: read-out: DIZ. Type of test: functional. The gist of the method: as §5

Each structure is given as a SMILES string. Converted amounts (≈) assume the structure as drawn. Where only a bound is given, the exact number is not on record here.

Turning to `Cc1ccc2[nH]c3c(c2c1)CCc1c-3nc(N)c(C#N)c1-c1ccccc1`, the zone of inhibition at 100 µg/mL in [1] was determined as 12 mm; in test [2], 14 mm; in test [3] it was 16 mm; in test [4], 15 mm; in test [5], 4 mm; in test [6] it was 3 mm. The MIC in [7] was 100 µg/mL (≈ 285 µM); in test [8], 100 µg/mL (≈ 285 µM); in [9], 100 µg/mL (≈ 285 µM); in test [10], 100 µg/mL (≈ 285 µM); in test [11], greater than 100 µg/mL; in test [12], greater than 100 µg/mL. For the same compound, the IC50 was 49.2 µg/mL (≈ 141 µM) in [13]; 47.6 µg/mL (≈ 136 µM) in [14]; 44.9 µg/mL (≈ 128 µM) in test [15]; 205.5 µg/mL (≈ 586 µM) in [16]; “Not Active” in [17]; “Not Active” in test [18].
On to `O=C(O)c1cn(C2CC2)c2cc(N3CCNCC3)c(F)cc2c1=O` [CIPROFLOXACIN], for which the MIC in test [7], in [8], in [9] and in test [10] was 12.5 µg/mL (≈ 37.7 µM) each time. Further, the zone of inhibition at 30 µg/mL amounted to 28 mm in test [19], 29 mm in test [20], 27 mm in test [21] and 30 mm in test [22].
With `OC(Cn1cncn1)(Cn1cncn1)c1ccc(F)cc1F` [FLUCONAZOLE], the minimum inhibitory concentration (MIC) in test [11] and in test [12] was 12.5 µg/mL (≈ 40.8 µM) each time. Besides, the results for the zone of inhibition at 30 µg/mL in [23] and in test [24] were 19 mm and 22 mm, respectively.
